Results reported in article PMC3902791 (Molecular imaging and biology : MIB : the official …, 2012).
Several values for one entry are separate records, joined by “and”; a condition that tells them apart may be missing. Equal entries are not always repeated. Where two headings read alike, the source gives them in different places.

Set-up: species or system human
Outline: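 Organ time–activity curves came from whole-body scan VOI data. These were fitted mono-exponentially in five animals; in the sixth, with two scans, a linear fit to the log values was used. Time-integrated activity coefficients were scaled by the ratio of body-mass-normalised human to CT-derived macaque organ masses. Intestinal values were split in thirds across small intestine, ULI and LLI. Organ doses (mSv/MBq) were computed per animal with the OLINDA/EXM 1.1 adult male model.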

O=C(O)C[18F] [^18F-FACE, ^18F-fluoroacetate]
Dose to adult human model, Total body (All, Mean±SD): 0.011±0.002 mSv/MBq | ED effective dose, adult human model (All, Mean±SD): 0.0211 mSv/MBq and 0.021±0.004 mSv/MBq | EDE effective dose equivalent, adult human model (All, Mean±SD): 0.023±0.004 mSv/MBq | Organ dose to adult human model, Adrenals (All, Mean±SD): 0.013±0.002 mSv/MBq | Organ dose to adult human model, Brain (All, Mean±SD): 0.00762 mSv/MBq and 0.008±0.002 mSv/MBq | Organ dose to adult human model, Breasts (All, Mean±SD): 0.00774 mSv/MBq and 0.008±0.001 mSv/MBq | Organ dose to adult human model, Gallbladder wall (All, Mean±SD): 0.0288 mSv/MBq and 0.029±0.010 mSv/MBq | Organ dose to adult human model, Heart wall (All, Mean±SD): 0.025±0.010 mSv/MBq | Organ dose to adult human model, Kidneys (All, Mean±SD): 0.0342 mSv/MBq and 0.034±0.008 mSv/MBq | Organ dose to adult human model, LLI wall (lower large intestine) (All, Mean±SD): 0.075±0.027 mSv/MBq | Organ dose to adult human model, Liver (All, Mean±SD): 0.0307 mSv/MBq and 0.031±0.021 mSv/MBq | Organ dose to adult human model, Lungs (All, Mean±SD): 0.010±0.002 mSv/MBq | Organ dose to adult human model, Muscle (All, Mean±SD): 0.010±0.002 mSv/MBq | Organ dose to adult human model, Osteogenic cells (All, Mean±SD): 0.014±0.003 mSv/MBq | Organ dose to adult human model, Ovaries (All, Mean±SD): 0.016±0.002 mSv/MBq | Organ dose to adult human model, Pancreas (All, Mean±SD): 0.013±0.002 mSv/MBq | Organ dose to adult human model, Red marrow (All, Mean±SD): 0.0102 mSv/MBq and 0.010±0.002 mSv/MBq | Organ dose to adult human model, Skin (All, Mean±SD): 0.007±0.001 mSv/MBq | Organ dose to adult human model, Small intestine (All, Mean±SD): 0.037±0.011 mSv/MBq | Organ dose to adult human model, Spleen (All, Mean±SD): 0.011±0.002 mSv/MBq | Organ dose to adult human model, Stomach wall (All, Mean±SD): 0.012±0.002 mSv/MBq | Organ dose to adult human model, Testes (All, Mean±SD): 0.009±0.001 mSv/MBq | Organ dose to adult human model, Thymus (All, Mean±SD): 0.010±0.002 mSv/MBq | Organ dose to adult human model, Thyroid (All, Mean±SD): 0.00888 mSv/MBq and 0.009±0.002 mSv/MBq | Organ dose to adult human model, ULI wall (upper large intestine) (All, Mean±SD): 0.056±0.019 mSv/MBq | Organ dose to adult human model, Urinary bladder wall (All, Mean±SD): 0.021±0.010 mSv/MBq | Organ dose to adult human model, Uterus (All, Mean±SD): 0.014±0.003 mSv/MBq | Dose to adult human model, Total body (Female, Mean±SD): 0.010±0.002 mSv/MBq | ED effective dose, adult human model (Female, Mean±SD): 0.018±0.001 mSv/MBq | EDE effective dose equivalent, adult human model (Female, Mean±SD): 0.020±0.001 mSv/MBq | Organ dose to adult human model, Adrenals (Female, Mean±SD): 0.012±0.002 mSv/MBq | Organ dose to adult human model, Brain (Female, Mean±SD): 0.007±0.002 mSv/MBq | Organ dose to adult human model, Breasts (Female, Mean±SD): 0.007±0.002 mSv/MBq | Organ dose to adult human model, Gallbladder wall (Female, Mean±SD): 0.031±0.013 mSv/MBq | Organ dose to adult human model, Heart wall (Female, Mean±SD): 0.019±0.006 mSv/MBq | Organ dose to adult human model, Kidneys (Female, Mean±SD): 0.031±0.010 mSv/MBq | Organ dose to adult human model, LLI wall (lower large intestine) (Female, Mean±SD): 0.058±0.005 mSv/MBq | Organ dose to adult human model, Liver (Female, Mean±SD): 0.021 ±0.009 mSv/MBq | Organ dose to adult human model, Lungs (Female, Mean±SD): 0.009±0.002 mSv/MBq | Organ dose to adult human model, Muscle (Female, Mean±SD): 0.009±0.002 mSv/MBq | Organ dose to adult human model, Osteogenic cells (Female, Mean±SD): 0.014±0.004 mSv/MBq | Organ dose to adult human model, Ovaries (Female, Mean±SD): 0.016±0.002 mSv/MBq | Organ dose to adult human model, Pancreas (Female, Mean±SD): 0.012±0.002 mSv/MBq | Organ dose to adult human model, Red marrow (Female, Mean±SD): 0.009±0.002 mSv/MBq | Organ dose to adult human model, Skin (Female, Mean±SD): 0.007±0.002 mSv/MBq | Organ dose to adult human model, Small intestine (Female, Mean±SD): 0.030±0.002 mSv/MBq | Organ dose to adult human model, Spleen (Female, Mean±SD): 0.010±0.003 mSv/MBq | Organ dose to adult human model, Stomach wall (Female, Mean±SD): 0.011±0.002 mSv/MBq | Organ dose to adult human model, Thymus (Female, Mean±SD): 0.009±0.002 mSv/MBq | Organ dose to adult human model, Thyroid (Female, Mean±SD): 0.009±0.003 mSv/MBq | Organ dose to adult human model, ULI wall (upper large intestine) (Female, Mean±SD): 0.044±0.003 mSv/MBq | Organ dose to adult human model, Urinary bladder wall (Female, Mean±SD): 0.017±0.004 mSv/MBq | Organ dose to adult human model, Uterus (Female, Mean±SD): 0.014±0.003 mSv/MBq | Dose to adult human model, Total body (Male, Mean±SD): 0.012±0.001 mSv/MBq | ED effective dose, adult human model (Male, Mean±SD): 0.025±0.003 mSv/MBq | EDE effective dose equivalent, adult human model (Male, Mean±SD): 0.027±0.003 mSv/MBq | Organ dose to adult human model, Adrenals (Male, Mean±SD): 0.014±0.002 mSv/MBq | Organ dose to adult human model, Brain (Male, Mean±SD): 0.008±0.001 mSv/MBq | Organ dose to adult human model, Breasts (Male, Mean±SD): 0.008±0.001 mSv/MBq | Organ dose to adult human model, Gallbladder wall (Male, Mean±SD): 0.027±0.008 mSv/MBq | Organ dose to adult human model, Heart wall (Male, Mean±SD): 0.031±0.010 mSv/MBq | Organ dose to adult human model, Kidneys (Male, Mean±SD): 0.037±0.008 mSv/MBq | Organ dose to adult human model, LLI wall (lower large intestine) (Male, Mean±SD): 0.091±0.031 mSv/MBq | Organ dose to adult human model, Liver (Male, Mean±SD): 0.040±0.026 mSv/MBq | Organ dose to adult human model, Lungs (Male, Mean±SD): 0.010±0.001 mSv/MBq | Organ dose to adult human model, Muscle (Male, Mean±SD): 0.010±0.001 mSv/MBq | Organ dose to adult human model, Osteogenic cells (Male, Mean±SD): 0.015±0.001 mSv/MBq | Organ dose to adult human model, Pancreas (Male, Mean±SD): 0.015±0.001 mSv/MBq | Organ dose to adult human model, Red marrow (Male, Mean±SD): 0.011±0.001 mSv/MBq | Organ dose to adult human model, Skin (Male, Mean±SD): 0.008±0.001 mSv/MBq | Organ dose to adult human model, Small intestine (Male, Mean±SD): 0.044±0.012 mSv/MBq | Organ dose to adult human model, Spleen (Male, Mean±SD): 0.012±0.001 mSv/MBq | Organ dose to adult human model, Stomach wall (Male, Mean±SD): 0.013±0.001 mSv/MBq | Organ dose to adult human model, Testes (Male, Mean±SD): 0.009±0.001 mSv/MBq | Organ dose to adult human model, Thymus (Male, Mean±SD): 0.010±0.001 mSv/MBq | Organ dose to adult human model, Thyroid (Male, Mean±SD): 0.009±0.001 mSv/MBq | Organ dose to adult human model, ULI wall (upper large intestine) (Male, Mean±SD): 0.068±0.021 mSv/MBq | Organ dose to adult human model, Urinary bladder wall (Male, Mean±SD): 0.025±0.015 mSv/MBq | estimated effective dose for an adult human (administration of 185–370 MBq): 3.90–7.81 mSv | radiation absorbed dose, intestines (adult male model): 0.0366–0.0745 mSv/MBq | Dose to adult human model, Total body (from animal 1, male): 0.012 mSv/MBq | ED effective dose, adult human model (from animal 1, male): 0.022 mSv/MBq | EDE effective dose equivalent, adult human model (from animal 1, male): 0.024 mSv/MBq | Organ dose to adult human model, Adrenals (from animal 1, male): 0.016 mSv/MBq | Organ dose to adult human model, Brain (from animal 1, male): 0.007 mSv/MBq | Organ dose to adult human model, Breasts (from animal 1, male): 0.008 mSv/MBq | Organ dose to adult human model, Gallbladder wall (from animal 1, male): 0.031 mSv/MBq | Organ dose to adult human model, Heart wall (from animal 1, male): 0.035 mSv/MBq | Organ dose to adult human model, Kidneys (from animal 1, male): 0.046 mSv/MBq | Organ dose to adult human model, LLI wall (lower large intestine) (from animal 1, male): 0.058 mSv/MBq | Organ dose to adult human model, Liver (from animal 1, male): 0.067 mSv/MBq | Organ dose to adult human model, Lungs (from animal 1, male): 0.011 mSv/MBq | Organ dose to adult human model, Muscle (from animal 1, male): 0.010 mSv/MBq | Organ dose to adult human model, Osteogenic cells (from animal 1, male): 0.014 mSv/MBq | Organ dose to adult human model, Pancreas (from animal 1, male): 0.016 mSv/MBq | Organ dose to adult human model, Red marrow (from animal 1, male): 0.011 mSv/MBq | Organ dose to adult human model, Skin (from animal 1, male): 0.007 mSv/MBq | Organ dose to adult human model, Small intestine (from animal 1, male): 0.031 mSv/MBq | Organ dose to adult human model, Spleen (from animal 1, male): 0.012 mSv/MBq | Organ dose to adult human model, Stomach wall (from animal 1, male): 0.013 mSv/MBq | Organ dose to adult human model, Testes (from animal 1, male): 0.009 mSv/MBq | Organ dose to adult human model, Thymus (from animal 1, male): 0.010 mSv/MBq | Organ dose to adult human model, Thyroid (from animal 1, male): 0.009 mSv/MBq | Organ dose to adult human model, ULI wall (upper large intestine) (from animal 1, male): 0.045 mSv/MBq | Organ dose to adult human model, Urinary bladder wall (from animal 1, male): 0.042 mSv/MBq | Dose to adult human model, Total body (from animal 2, male): 0.012 mSv/MBq | ED effective dose, adult human model (from animal 2, male): 0.025 mSv/MBq | EDE effective dose equivalent, adult human model (from animal 2, male): 0.027 mSv/MBq | Organ dose to adult human model, Adrenals (from animal 2, male): 0.014 mSv/MBq | Organ dose to adult human model, Brain (from animal 2, male): 0.007 mSv/MBq | Organ dose to adult human model, Breasts (from animal 2, male): 0.008 mSv/MBq | Organ dose to adult human model, Gallbladder wall (from animal 2, male): 0.033 mSv/MBq | Organ dose to adult human model, Heart wall (from animal 2, male): 0.038 mSv/MBq | Organ dose to adult human model, Kidneys (from animal 2, male): 0.032 mSv/MBq | Organ dose to adult human model, LLI wall (lower large intestine) (from animal 2, male): 0.096 mSv/MBq | Organ dose to adult human model, Liver (from animal 2, male): 0.041 mSv/MBq
